# Most compounds without a hit are left out; they make up all but 2.1% or so of the library.
# UBC9 SUMO inh: blocks human SUMOylation mediated by UBC9; actives 0.36% (n = 290,000); HTRF SUMOylation assay, SAE1/SAE2 + UBC9, in vitro; P63279; inhibition, % at 35 µM; AID 2006; in the data active means inhibition above about 50%, passing the limit was not always enough; inconclusive means no clear call, values can overlap the other calls
# Target sequence (P63279 whole entry, looked up): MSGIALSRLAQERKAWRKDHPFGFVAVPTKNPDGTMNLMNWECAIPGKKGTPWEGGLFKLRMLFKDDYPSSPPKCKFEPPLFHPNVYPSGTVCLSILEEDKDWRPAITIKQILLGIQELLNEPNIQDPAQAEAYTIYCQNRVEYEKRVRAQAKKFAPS
# VIM-2 inh: blocks Pseudomonas aeruginosa VIM-2 metallo-beta-lactamase; inhibition, % at 5.6 µM; actives 0.89% (n = 290,000); purified VIM-2, nitrocefin hydrolysis, epi-absorbance fluorescence;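 active means inhibition above the mean of all tested compounds plus 3 SD, cutoff set per screening run, cut at about 7.5% in these data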;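 further: red hydrolysis product quenches plate fluorescence so inhibitors raise well fluorescence; 0% = enzyme with DMSO and 100% = DMSO without enzyme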
# DNA FID counter-1: fluorescent intercalator displacement, NS3 helicase counter-screen; DNA fluorescent intercalator displacement, fluorescence; inhibition, % at 7.9 µM; actives 0.17% (n = 290,000); AID 1845;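 further: 0% = vehicle and 100% = reference compound; higher means more ethidium bromide displaced from hairpin DNA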
# IMP-1 inh: blocks Pseudomonas aeruginosa IMP-1 metallo-beta-lactamase. purified IMP-1, nitrocefin hydrolysis, epi-absorbance fluorescence. actives 0.45% (n = 290,000). inhibition, % at 5.6 µM. AID 1556;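 active means inhibition above the mean plus 3 SD of all compounds in the same screening run, cut at about 4.5% in these data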;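 further: 0% = IMP-1 with DMSO and 100% = DMSO wells lacking enzyme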
#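 System: Purified IMP-1 | Read-out basis: Percent enzyme inhibition | Controls: IMP-1 with DMSO as 0%, enzyme-free DMSO as 100% | Replicates: One well per compound | Doses: 5.6 µM nominal single concentration | Detection: Epi-absorbance fluorescence, 480 nm excitation, 530 nm emission | Incubation: 25 °C, 15 min preincubation, 25 min reaction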
# NS3 helicase inh: inhibitors of Hepatitis C virus NS3 helicase | NS3 helicase DNA unwinding, Cy5 molecular beacon fluorescence | inhibition, % at 10.9 µM | actives 0.56% (n = 290,000) | AID 1800;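 active means inhibition above the mean of all tested compounds plus 3 SD, set per campaign, cut at about 35% in these data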;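 further: 0% = DMSO wells and 100% = thioflavine S control wells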
#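 Control set: DMSO versus 110 µM thioflavine S; Material: NS3 helicase fragment of HCV; Measured by: Cy5 fluorescence at 0 and 60 min, beacon hairpin quenching; Read-out basis: percent inhibition from t60/t0 fluorescence ratio; Times: reaction time 60 min, 25 °C; Repeats: single replicate; Compound dosing: single dose, 10.9 µM nominal final, DMSO 0.8% final.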
# NS3 helicase cf: HCV NS3 helicase inhibition, confirmation assay; AID 1943; shares compounds with NS3 helicase inh; NS3 helicase DNA unwinding, Cy5 molecular beacon fluorescence; actives 31% (n = 1,600); inhibition, % at 10.9 µM;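 active means inhibition above the mean of all tested compounds plus 3 SD, cutoff set per campaign, cut at about 36% in these data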
# DNA FID counter-2: intercalator displacement, NS3 helicase counter-screen; shares compounds with NS3 helicase inh; DNA fluorescent intercalator displacement, fluorescence; inhibition, % at 7.9 µM; actives 4% (n = 1,600); AID 1945;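 further: 0% = vehicle and 100% = reference compound; higher means more displacement of ethidium bromide from the DNA hairpin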
# The depositor's hits bear a star; ? = inconclusive; . = no result given. Unless noted, no stated cut-off is given here; in the data, active means inhibition above about 37%; inactive means the rest.
SMILES,UBC9 SUMO inh,VIM-2 inh,DNA FID counter-1,IMP-1 inh,NS3 helicase inh,NS3 helicase cf,DNA FID counter-2
CN(/N=C/C=C/c1ccccc1)C1=NS(=O)(=O)c2ccccc21,7,-2,-4,-3,7,.,.
CCCn1c(C(C)Nc2nc(-c3ccc(Cl)c([N+](=O)[O-])c3)cs2)nc2cc(Cl)c(N3CCCCC3)cc21 (stereo not given),4,-3,-22,-2,92*,-15,6
CCOc1ccc(N2CC(C(=O)Nc3nnc(Cc4ccccc4)s3)CC2=O)cc1 (stereo not given),3,-1,-49,-3,-7,.,.
CC(=O)OCCCNc1cc(SCc2ccco2)c2nonc2c1[N+](=O)[O-],93,3,-7,1,41*,31,27
Cc1nn(Cc2ccccc2)c(Cl)c1/C=C/C(=O)OCC(=O)N(C)C1CCS(=O)(=O)C1 (stereo not given),3,0,-21,-1,46*,-12,-20
N=C1SC(c2ccccc2)C(=O)N1c1ncc(Cc2ccccc2Cl)s1 (stereo not given),-12,-6,-17,-1,34,.,.
CCCc1cc(=O)oc2cc(OCC(=O)NC(Cc3ccc(Cl)cc3)C(=O)O)ccc12 (stereo not given),10,0,-18,-4,5,.,.
Cc1ccc(NC(=S)Nc2cccc(-c3n[nH]c(=S)o3)c2)cc1,-6,-4,-5,-6,39*,35,-6
COc1cccc2cc(C(=O)NCC3CCCO3)c(=O)oc12 (stereo not given),21,-2,-1,1,0,.,.
CCOC(=O)CSc1cc(C)c(C#N)c2nc3ccccc3n12,9,-1,-5,-1,6,.,.
CCCNC(=S)N1CCN(Cc2ccc3c(c2)OCO3)CC1,-16,-2,3,-2,55*,-6,11
C=CCOC(=O)c1[nH]c2c(c1C)C(=O)CC(c1ccco1)C2 (stereo not given),1,-2,-12,-4,39*,-4,6
COc1ccc2nc(NC(=O)CCc3cc(OC)c(OC)c(OC)c3)sc2c1,-1,1,-22,0,-7,.,.
Cc1ccc(C)n1Cc1ccc(C(=O)O)cc1,6,-1,-26,-7,38*,80*,-1
COc1ccc(Cn2c(/C=C/c3ccccc3)nc3ccccc32)cc1,19,-2,-15,-1,-12,.,.
Cc1cc(=O)oc2c3c(cc(OCC(=O)NC(Cc4ccc(Cl)cc4)C(=O)O)c12)OC(C)(C)CC3 (stereo not given),36,7,-5,-2,-25,.,.
CCOC(=O)c1c(NC(=O)C2C3C=CC(C3)C2C(=O)O)sc2c1CCC(CC)C2 (stereo not given),8,-4,-26,-3,39*,84*,-35
CC1=NN(c2ccc(C(=O)O)cc2)C(=O)/C1=C/c1ccc(-c2ccccc2F)o1,31,-3,-8,-3,39*,-7,3
CC1CCc2cc(F)ccc2N1C(=O)CCl (stereo not given),1,-3,-2,-1,-6,.,.
O=C(O)Cc1cn(Cc2ccc(F)cc2)c2ccccc12,17,-2,-23,-2,2,.,.
CCc1ccc(NC(=O)[C@@H](NC(=O)[C@@H]2Cc3ccccc3CN2)C(C)CC)cc1 (stereo not given in full),-5,1,29,-1,-27,.,.
Nc1nc(-c2ccco2)c(-c2ccco2)s1,70,3,5,2,49*,-16,18
Cc1ccc(F)c(NC(=S)Nc2cccc3ccccc23)c1,97,-1,1,0,52*,4,6
COc1ccc2nnc(-c3ccccc3)n2n1,4,1,-2,-4,0,.,.
O=c1[nH]c(/C=C\c2cccc(Cl)c2)nc(O)c1[N+](=O)[O-],9,-3,-18,-7,36*,-12,1
SMILES,UBC9 SUMO inh,VIM-2 inh,DNA FID counter-1,IMP-1 inh,NS3 helicase inh,NS3 helicase cf,DNA FID counter-2
COC(=O)c1ccccc1OCC(=O)NC1CCCCC1,6,-1,-21,-3,1,.,.
Cc1cc(OCc2nn[nH]n2)c2c(C)c(Cc3ccccc3)c(=O)oc2c1,32,3,-23,-3,69*,62*,-13
Cc1ccc(/C=C/C(=O)Nc2cccc(S(=O)(=O)N3CCOCC3)c2)o1,30,-3,-20,-3,48*,-1,18
CC(/C=C1\SC(=S)N(C(C(=O)O)C(C)C)C1=O)=C\c1ccccc1 (stereo not given),19,2,-21,0,36*,68*,27
COc1cccc(-n2c(N)c(C(=O)Nc3c(C)n(C)n(-c4ccccc4)c3=O)c3nc4ccccc4nc32)c1,12,2,-37,0,38*,7,-55
COc1ccc(C)cc1NCc1cc(=O)oc2cc(-c3ccccc3)c(O)cc12,10,-4,-4,-3,49*,0,10
CCC(=O)Nc1cccc(NC(=S)NC(=O)c2ccccc2C)c1,2,0,-8,1,4,.,.
O=C(O)CC(C(=O)O)N1C(=O)/C(=C/c2ccc(-c3nc4ccccc4s3)o2)SC1=S (stereo not given),3,-1,2,5.6*,67*,67*,-2
CC(=O)N1CCc2c(sc(NC(=O)c3cccc(N4C(=O)CCC4=O)c3)c2C(N)=O)C1,24,0,7,3,0,.,.
O=C(O)c1cc(-c2ccco2)nn1-c1ccc(Cl)cc1,59,1,-26,-1,44*,83*,7
Cc1cc(C(=O)N/N=C/c2ccc(O)c(O)c2O)c(C)n1-c1ccccc1,34,-1,-24,-4,46*,-14,5
COc1ccc(CCC(=O)OC(C)C(=O)c2ccc(C)cc2)cc1 (stereo not given),9,-4,-20,-4,15,.,.
COc1ccc(N2CCN(C(CNS(=O)(=O)c3ccccc3)c3ccccc3)CC2)cc1 (stereo not given),8,-1,-5,0,-10,.,.
Cc1cc(N)n(-c2ccc(C)c(C)c2)n1,-12,-2,-9,-2,-3,.,.
CCc1cc(C(=O)OC)c(NC(=O)c2ccoc2C)s1,5,0,-13,-4,16,.,.
Cn1c(SCC(=O)c2ccc(-c3ccccc3)cc2)nnc1-c1ccco1,2,-3,-27,-1,68*,5,-27
O=[N+]([O-])c1ccc(C2Oc3ccccc3C3CC(c4ccccc4)=NN32)s1 (stereo not given),14,-2,3,-2,4,.,.
Cc1cc(OCC(=O)NCc2cccnc2)c2c(C)cc(=O)oc2c1,20,2,-12,-2,3,.,.
COc1ccc(C(=O)Nc2ccc(NC(=O)CSc3nnc(-c4ccncc4)n3C)cc2)cc1,4,-4,-29,-4,36*,-3,-7

# Screening results: PubChem, several laboratories
